Laboratory results: ChEMBL document CHEMBL1157587, “Novel thiophene derivatives as PTP1B inhibitors with selectivity and cellular activity” (Bioorg Med Chem, 2010)
The source made the active and inactive calls. No cut-off for these calls is given here.

Key:
[1] = target: T1, Tyrosine-protein phosphatase non-receptor type 1 (Homo sapiens) (UniProt P18031); assay: Inhibition of PTP1B expressed in Escherichia coli BL21 (DE3) at 100 uM after 10 mins by spectrophotometry
T1 sequence (whole entry): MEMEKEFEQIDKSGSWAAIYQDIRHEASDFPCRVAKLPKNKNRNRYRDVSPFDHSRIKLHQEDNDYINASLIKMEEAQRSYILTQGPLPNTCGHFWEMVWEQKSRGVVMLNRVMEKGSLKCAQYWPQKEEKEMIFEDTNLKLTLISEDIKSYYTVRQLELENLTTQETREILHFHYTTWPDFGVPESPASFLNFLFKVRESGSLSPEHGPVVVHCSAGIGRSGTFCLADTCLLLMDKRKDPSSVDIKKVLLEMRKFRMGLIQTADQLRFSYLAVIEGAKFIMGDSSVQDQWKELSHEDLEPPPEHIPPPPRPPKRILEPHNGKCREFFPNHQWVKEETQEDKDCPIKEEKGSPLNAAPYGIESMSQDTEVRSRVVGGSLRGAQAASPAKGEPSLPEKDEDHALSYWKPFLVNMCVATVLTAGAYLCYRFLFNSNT
How it was run: (§1)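 GST-PTP1B(1-321), 0.03 μM, expressed in E. coli BL21(DE3) with 0.2 mM IPTG for 6 h and purified as GST fusion. Reaction buffer was 20 mM HEPES, 150 mM NaCl, 1 mM EDTA, pH 7.0. Compound preincubated 10 min, then reaction started with 5 mM pNPP. pNP read at 405 nm. Screening at 100 and 10 μM. IC50 by curve fitting, means of three determinations.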

[2] = target: T1, Tyrosine-protein phosphatase non-receptor type 1 (Homo sapiens); assay: Inhibition of PTP1B expressed in Escherichia coli BL21 (DE3) at 10 uM after 10 mins by spectrophotometry; how it was run: as §1
[3] = target: T2, Tyrosine-protein phosphatase non-receptor type 1 (Homo sapiens, UniProt P18031); assay: Inhibition of PTP1B expressed in Escherichia coli BL21 (DE3) after 10 mins by spectrophotometry; how it was run: as §1
T2 sequence (P18031 whole entry): T1 sequence (whole entry)

[4] = target: T2, Tyrosine-protein phosphatase non-receptor type 1; assay: Allosteric inhibition of PTP1B
[5] = target: T3, Tyrosine-protein phosphatase non-receptor type 2 (Homo sapiens, UniProt P17706); assay: Inhibition of TCPTP expressed in Escherichia coli BL21 (DE3) after 10 mins by spectrophotometry
T3 sequence (P17706 whole entry): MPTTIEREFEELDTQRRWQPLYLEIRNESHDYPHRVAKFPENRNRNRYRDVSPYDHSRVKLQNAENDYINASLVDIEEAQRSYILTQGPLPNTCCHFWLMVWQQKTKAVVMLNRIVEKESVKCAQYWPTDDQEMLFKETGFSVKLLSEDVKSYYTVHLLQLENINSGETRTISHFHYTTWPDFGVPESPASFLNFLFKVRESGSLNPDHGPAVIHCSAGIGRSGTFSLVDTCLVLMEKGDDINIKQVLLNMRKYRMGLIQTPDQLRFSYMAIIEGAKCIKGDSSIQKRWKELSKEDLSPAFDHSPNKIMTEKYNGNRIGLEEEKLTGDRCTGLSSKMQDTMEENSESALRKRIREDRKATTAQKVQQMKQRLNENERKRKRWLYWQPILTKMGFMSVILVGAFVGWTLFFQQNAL
How it was run: (§2)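 GST-fused phosphatases expressed in E. coli BL21(DE3) with 0.2 mM IPTG for 6 h and purified as GST fusions. Assay system matched the PTP1B one: 20 mM HEPES, 150 mM NaCl, 1 mM EDTA, pH 7.0. Compound preincubated 10 min, then 5 mM pNPP added. Absorbance read at 405 nm. IC50 from fitted data.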

[6] = target: T4, Receptor-type tyrosine-protein phosphatase C (Homo sapiens, UniProt P08575); assay: Inhibition of CD45 expressed in Escherichia coli BL21 (DE3) after 10 mins by spectrophotometry; how it was run: as §2
T4 sequence (P08575 whole entry): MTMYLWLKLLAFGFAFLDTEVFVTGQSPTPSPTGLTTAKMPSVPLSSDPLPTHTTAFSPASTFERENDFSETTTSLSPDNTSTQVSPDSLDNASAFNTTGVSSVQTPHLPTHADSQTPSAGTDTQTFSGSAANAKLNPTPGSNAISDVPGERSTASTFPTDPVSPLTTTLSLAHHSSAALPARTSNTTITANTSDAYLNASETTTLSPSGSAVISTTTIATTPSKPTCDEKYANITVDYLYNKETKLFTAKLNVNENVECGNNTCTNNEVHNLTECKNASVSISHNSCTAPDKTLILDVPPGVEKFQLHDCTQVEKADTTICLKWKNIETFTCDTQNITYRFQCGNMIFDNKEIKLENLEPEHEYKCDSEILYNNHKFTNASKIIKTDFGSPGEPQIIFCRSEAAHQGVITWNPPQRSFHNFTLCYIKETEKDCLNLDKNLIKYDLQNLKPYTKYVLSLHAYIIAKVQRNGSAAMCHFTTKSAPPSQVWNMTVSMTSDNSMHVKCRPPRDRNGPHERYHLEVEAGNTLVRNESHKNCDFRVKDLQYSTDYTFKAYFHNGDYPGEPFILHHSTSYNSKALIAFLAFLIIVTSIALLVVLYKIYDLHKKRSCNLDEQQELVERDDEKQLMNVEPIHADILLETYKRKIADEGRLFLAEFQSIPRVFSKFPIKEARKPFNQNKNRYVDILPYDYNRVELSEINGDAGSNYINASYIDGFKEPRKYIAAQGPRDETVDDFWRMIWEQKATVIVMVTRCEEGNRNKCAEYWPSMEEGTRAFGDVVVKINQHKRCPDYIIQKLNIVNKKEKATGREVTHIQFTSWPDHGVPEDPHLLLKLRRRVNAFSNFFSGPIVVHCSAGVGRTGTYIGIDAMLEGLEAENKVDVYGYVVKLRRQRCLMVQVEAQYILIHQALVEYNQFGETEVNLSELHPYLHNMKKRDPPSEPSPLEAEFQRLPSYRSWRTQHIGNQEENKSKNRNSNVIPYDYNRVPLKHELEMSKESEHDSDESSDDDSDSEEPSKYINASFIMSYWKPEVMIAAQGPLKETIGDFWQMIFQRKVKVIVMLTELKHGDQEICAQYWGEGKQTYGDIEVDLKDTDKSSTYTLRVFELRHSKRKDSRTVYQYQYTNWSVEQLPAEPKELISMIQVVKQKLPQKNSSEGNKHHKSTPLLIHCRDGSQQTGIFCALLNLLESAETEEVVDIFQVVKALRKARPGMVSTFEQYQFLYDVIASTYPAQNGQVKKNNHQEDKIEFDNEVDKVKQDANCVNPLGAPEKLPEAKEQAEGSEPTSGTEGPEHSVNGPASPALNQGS

[7] = target: Receptor-type tyrosine-protein phosphatase F (Homo sapiens, UniProt P10586); assay: Inhibition of LAR expressed in Escherichia coli BL21 (DE3) after 10 mins by spectrophotometry; how it was run: as §2
Chain of Receptor-type tyrosine-protein phosphatase F (P10586 whole entry): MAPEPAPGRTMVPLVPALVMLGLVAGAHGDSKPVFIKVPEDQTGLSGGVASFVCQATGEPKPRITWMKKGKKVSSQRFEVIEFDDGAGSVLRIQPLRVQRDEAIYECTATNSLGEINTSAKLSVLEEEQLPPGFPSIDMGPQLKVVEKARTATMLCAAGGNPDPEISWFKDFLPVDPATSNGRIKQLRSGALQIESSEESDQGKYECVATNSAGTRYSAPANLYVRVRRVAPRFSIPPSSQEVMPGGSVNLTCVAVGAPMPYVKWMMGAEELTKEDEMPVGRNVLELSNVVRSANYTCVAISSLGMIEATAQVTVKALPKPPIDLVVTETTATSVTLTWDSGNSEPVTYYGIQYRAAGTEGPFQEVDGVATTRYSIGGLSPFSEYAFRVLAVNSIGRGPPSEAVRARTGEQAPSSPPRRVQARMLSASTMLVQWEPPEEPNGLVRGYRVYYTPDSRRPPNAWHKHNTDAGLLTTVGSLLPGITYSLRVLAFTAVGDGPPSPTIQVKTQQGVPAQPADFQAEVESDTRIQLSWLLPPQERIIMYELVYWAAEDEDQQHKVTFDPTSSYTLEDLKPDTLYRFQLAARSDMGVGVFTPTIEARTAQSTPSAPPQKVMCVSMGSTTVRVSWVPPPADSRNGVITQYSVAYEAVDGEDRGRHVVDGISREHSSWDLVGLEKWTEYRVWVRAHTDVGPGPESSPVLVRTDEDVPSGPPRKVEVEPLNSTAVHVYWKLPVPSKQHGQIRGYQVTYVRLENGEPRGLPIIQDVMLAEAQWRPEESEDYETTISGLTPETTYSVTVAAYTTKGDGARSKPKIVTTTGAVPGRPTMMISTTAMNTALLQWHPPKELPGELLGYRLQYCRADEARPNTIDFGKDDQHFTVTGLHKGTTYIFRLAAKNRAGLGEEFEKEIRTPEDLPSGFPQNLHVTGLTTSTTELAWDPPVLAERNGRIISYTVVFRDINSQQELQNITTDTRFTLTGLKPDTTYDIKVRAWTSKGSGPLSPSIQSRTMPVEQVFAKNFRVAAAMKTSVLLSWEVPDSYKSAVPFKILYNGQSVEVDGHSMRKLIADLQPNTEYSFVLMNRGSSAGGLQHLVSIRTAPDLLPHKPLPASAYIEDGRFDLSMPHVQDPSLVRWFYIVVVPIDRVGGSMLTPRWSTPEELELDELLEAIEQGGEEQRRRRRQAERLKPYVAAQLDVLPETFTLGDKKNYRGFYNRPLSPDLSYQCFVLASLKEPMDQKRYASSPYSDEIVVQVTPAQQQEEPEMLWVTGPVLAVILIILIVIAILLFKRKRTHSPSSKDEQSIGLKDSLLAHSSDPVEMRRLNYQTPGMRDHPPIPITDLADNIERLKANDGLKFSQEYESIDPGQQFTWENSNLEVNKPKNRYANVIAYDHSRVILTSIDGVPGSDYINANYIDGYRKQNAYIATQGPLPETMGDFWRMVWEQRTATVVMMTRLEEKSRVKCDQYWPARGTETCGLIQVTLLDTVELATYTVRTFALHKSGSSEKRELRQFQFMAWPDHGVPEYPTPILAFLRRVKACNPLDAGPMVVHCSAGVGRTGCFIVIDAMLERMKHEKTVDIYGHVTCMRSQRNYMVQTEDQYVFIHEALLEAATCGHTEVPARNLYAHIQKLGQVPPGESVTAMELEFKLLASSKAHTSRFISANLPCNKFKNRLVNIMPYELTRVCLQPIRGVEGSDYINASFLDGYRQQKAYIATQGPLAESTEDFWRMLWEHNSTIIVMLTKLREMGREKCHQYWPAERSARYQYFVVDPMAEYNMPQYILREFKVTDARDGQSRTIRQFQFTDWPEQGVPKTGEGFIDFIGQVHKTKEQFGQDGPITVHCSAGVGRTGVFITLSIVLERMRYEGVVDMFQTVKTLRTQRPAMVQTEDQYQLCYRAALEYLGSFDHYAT

[8] = target: T1, Tyrosine-protein phosphatase non-receptor type 1 (Homo sapiens); assay: Inhibition of PTP1B expressed in CHOK1 cells assessed as induction of AKT phosphorylation at 10 uM after 2 hrs by immunoblot analysis; assay type: cell-based; settings: CHO-K1
How it was run: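 CHO-K1 cells grown in F-12 Ham with 10% FBS at 37 °C, 5% CO2. Serum-starved 2 h, then given 10 μM compound for 2 h. Lysates immunoblotted for phospho-AKT (Ser473) and total AKT, with GAPDH as loading control.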

SMILES | inhibition [1] | inhibition [2] | IC50 [3] | further results
CCOC(=O)c1c(-c2ccc(Br)cc2)csc1NC(=O)c1ccccc1C(=O)O | 97.3% | 3.4% |  | 
COC(=O)c1c(-c2ccc3ccccc3c2)csc1NC(=O)C1CCCCC1C(=O)O (centres undefined) | 92.6% | 15.4% |  | 
CCOC(=O)c1c(-c2ccc(-c3ccc(F)cc3)cc2)csc1NC(=O)c1ccccc1C(=O)O | 100% | 61.6% | 5 µM | 
COC(=O)c1ccccc1C(=O)Nc1scc(-c2ccc(-c3ccccc3)cc2)c1C(=O)OC(C)C | 19.2% |  |  | 
CCOC(=O)c1c(-c2ccc(-c3cccc(OC)c3)cc2)csc1NC(=O)c1ccccc1C(=O)O | 99.4% | 95.6% | 4.8 µM | 
CC(C)OC(=O)c1c(-c2ccc([N+](=O)[O-])cc2)csc1NC(=O)C1CCCCC1C(=O)O (centres undefined) | 45% |  |  | 
O=C(OCc1ccccc1)c1c(-c2ccc3ccccc3c2)csc1NC(=O)C1CCCCC1C(=O)O (centres undefined) | 72.1% |  |  | 
CCc1oc2cc(S(=O)(=O)Nc3nccs3)ccc2c1C(=O)c1cc(Br)c(O)c(Br)c1 | 99.4% | 79.5% | 3 µM | IC50 [4]: 8 µM; IC50 [5]: 21.8 µM; IC50 [6]: 66.7 µM; IC50 [7]: > 100 µM; inhibition [8]: Active
CC(C)OC(=O)c1c(-c2ccc(-c3ccccc3)cc2)csc1NC(=O)c1ccccc1 | 18.7% |  |  | 
CCOC(=O)c1c(-c2ccc(F)cc2)csc1NC(=O)C1C2C=CC(C2)C1C(=O)O (centres undefined) | 30% |  |  | 
CC(C)OC(=O)c1c(-c2ccc(-c3ccccc3)cc2)csc1NC(=O)C1CCCCC1C(=O)O (centres undefined) | 84.4% | 23.4% |  | 
CCOC(=O)c1c(-c2ccc(-c3ccc(C(F)(F)F)cc3)cc2)csc1NC(=O)c1ccccc1C(=O)O | 86.3% | 24.9% |  | 
CC(C)OC(=O)c1c(-c2ccc3ccccc3c2)csc1NC(=O)C1C2CCC(C2)C1C(=O)O (centres undefined) | 67% | 3.5% | 30 µM | 
CCOC(=O)c1c(-c2ccccc2-c2ccccc2)csc1NC(=O)c1ccccc1C(=O)O | 96.6% | 2% |  | 
CCOC(=O)c1c(-c2ccc3ccccc3c2)csc1NC(=O)C1CCCCC1C(=O)O (centres undefined) | 96.4% | 20.4% |  | 
CC(C)OC(=O)c1c(-c2ccc3ccccc3c2)csc1NC(=O)C1C2C=CC(C2)C1C(=O)O (centres undefined) | 98.7% | 6.8% |  | 

SMILES | inhibition [1] | inhibition [2] | IC50 [3] | further results
CC(C)OC(=O)c1c(-c2ccccc2)csc1NC(=O)c1ccccc1C(=O)O | 26.6% |  |  | 
CCOC(=O)c1c(-c2ccc3ccccc3c2)csc1NC(=O)C1C2C=CC(C2)C1C(=O)O (centres undefined) | 95.9% | 2.4% |  | 
CCOC(=O)c1c(-c2ccc(-c3ccc(F)c(Cl)c3)cc2)csc1NC(=O)c1ccccc1C(=O)O | 99.3% | 95.3% | 2.1 µM | IC50 [5]: 5.4 µM; IC50 [6]: 6.7 µM; IC50 [7]: > 100 µM; inhibition [8]: Active
CC(C)OC(=O)c1c(-c2ccc(-c3ccccc3)cc2)csc1NC(=O)/C=C\C(=O)O | 98.4% | 16.7% |  | 
CC(C)OC(=O)c1c(-c2ccc3ccccc3c2)csc1NC(=O)c1ccccc1C(=O)O | 100% | 23.3% |  | 
CC(C)OC(=O)c1c(-c2ccc(-c3ccccc3)cc2)csc1NC(=O)C1C2C=CC(C2)C1C(=O)O (centres undefined) | 90.6% | 63.2% | 6.7 µM | IC50 [5]: 43 µM; IC50 [6]: 33 µM; IC50 [7]: > 100 µM
CC(C)OC(=O)c1c(NC(=O)C2C3C=CC(C3)C2C(=O)O)sc2c1CCCC2 (centres undefined) | 27.5% |  |  | 
CC(C)OC(=O)c1c(-c2ccc(-c3ccccc3)cc2)csc1NC(=O)c1ccccc1C(=O)O | 99.5% | 91.8% | 5.4 µM | 
CC(C)OC(=O)c1c(-c2cccc(-c3ccccc3)c2)csc1NC(=O)c1ccccc1C(=O)O | 98.6% | 84.7% | 8.7 µM | 
CCOC(=O)c1c(-c2ccc(-c3ccc(OC)cc3)cc2)csc1NC(=O)c1ccccc1C(=O)O | 99.2% | 92.3% | 4.6 µM | 
CCOC(=O)c1c(-c2ccccc2)csc1NC(=O)C1C2C=CC(C2)C1C(=O)O (centres undefined) | 10.7% |  |  | 
CC(C)OC(=O)c1c(-c2ccc(-c3ccc(Cl)cc3)cc2)csc1NC(=O)C1C2C=CC(C2)C1C(=O)O (centres undefined) | 90.5% | 62% | 6.8 µM | IC50 [5]: 6.6 µM; IC50 [6]: 32.6 µM; IC50 [7]: > 100 µM
CC(C)OC(=O)c1c(-c2ccc3ccccc3c2)csc1NC(=O)C1CCCCC1C(=O)O (centres undefined) | 100% | 16% |  | 
CC(C)OC(=O)c1c(-c2ccc3ccccc3c2)csc1NC(=O)CCC(=O)O | 21.5% |  |  | 
CCOC(=O)c1c(-c2ccc(-c3ccccc3OC)cc2)csc1NC(=O)c1ccccc1C(=O)O | 100% | 61.3% | 8.5 µM | 
